Where a name gives a salt, the structure may show the parent alone.
These compounds were tested on DU-145 (assay: Cytotoxicity against human DU145 cells after 2 days by automatic ELISA reader system). Conditions: DU-145, 48 h.
Assay type: functional, cell-based
Procedure, shortened: (§1)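 Cells seeded at 2–4 × 10⁴ per well and grown overnight in medium with 10% FBS, 5% CO₂, 37 °C. Compound added on day 2; on day 4 CCK-8 solution added and incubated a further 4 h. Absorbance read at 450 nm and fitted to a four-parameter logistic equation for IC₅₀.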

| SMILES | IC50 |
| --- | --- |
| Oc1ccccc1-c1cc(-c2ccccc2)cc(-c2ccccc2O)n1 | 8 µM |
| Oc1cccc(-c2cc(-c3ccccc3)nc(-c3cccnc3)c2)c1 | 18.9 µM |
| Oc1cccc(-c2cc(-c3ccccc3)nc(-c3ccccn3)c2)c1 | 15.5 µM |
| Oc1ccccc1-c1cc(-c2ccccc2)nc(-c2ccco2)c1 | 4.9 µM |
| Oc1ccc(-c2cc(-c3ccccc3)cc(-c3ccco3)n2)cc1 | 3.2 µM |
| CC[C@@]1(O)C(=O)OCc2c1cc1n(c2=O)Cc2cc3ccccc3nc2-1 [CAMPTOTHECIN] | 0.4 µM |
| Oc1ccc(-c2cc(-c3ccccc3)cc(-c3ccccc3)n2)cc1 | 3 µM |
| Oc1ccc(-c2cc(-c3ccccc3)cc(-c3cccs3)n2)cc1 | 3.7 µM |
| Oc1ccc(-c2cc(-c3ccccc3)cc(-c3ccc(O)cc3)n2)cc1 | 22 µM |
| COc1cccc2c1C(=O)c1c(O)c3c(c(O)c1C2=O)C[C@@](O)(C(=O)CO)C[C@@H]3O[C@H]1C[C@H](N)[C@H](O)[C@H](C)O1 [DOXORUBICIN HYDROCHLORIDE] | 1 µM |

These compounds were tested on HCT-15 (assay: Cytotoxicity against human HCT15 cells after 2 days by automatic ELISA reader system). Conditions: HCT-15, 48 h.
Assay type: functional, cell-based
Procedure, shortened: as §1

| SMILES | IC50 |
| --- | --- |
| Oc1ccccc1-c1cc(-c2ccccc2)cc(-c2ccccc2O)n1 | > 50 µM |
| Oc1cccc(-c2cc(-c3ccccc3)nc(-c3cccnc3)c2)c1 | 18.4 µM |
| Oc1cccc(-c2cc(-c3ccccc3)nc(-c3ccccn3)c2)c1 | 20.9 µM |
| Oc1ccccc1-c1cc(-c2ccccc2)nc(-c2ccco2)c1 | 2.5 µM |
| Oc1ccc(-c2cc(-c3ccccc3)cc(-c3ccco3)n2)cc1 | 3.5 µM |
| CC[C@@]1(O)C(=O)OCc2c1cc1n(c2=O)Cc2cc3ccccc3nc2-1 [CAMPTOTHECIN] | 0.5 µM |
| Oc1ccc(-c2cc(-c3ccccc3)cc(-c3ccccc3)n2)cc1 | 3.7 µM |
| Oc1ccc(-c2cc(-c3ccccc3)cc(-c3cccs3)n2)cc1 | 12.5 µM |
| Oc1ccc(-c2cc(-c3ccccc3)cc(-c3ccc(O)cc3)n2)cc1 | 3 µM |
| COc1cccc2c1C(=O)c1c(O)c3c(c(O)c1C2=O)C[C@@](O)(C(=O)CO)C[C@@H]3O[C@H]1C[C@H](N)[C@H](O)[C@H](C)O1 [DOXORUBICIN HYDROCHLORIDE] | 1.2 µM |

Each compound was assayed on HL-60 (assay: Cytotoxicity against human HL60 cells after 2 days by automatic ELISA reader system). Conditions: HL-60, 48 h.
Assay type: functional, cell-based
Procedure, shortened: as §1

| SMILES | IC50 |
| --- | --- |
| Oc1ccccc1-c1cc(-c2ccccc2)cc(-c2ccccc2O)n1 | 22.4 µM |
| Oc1cccc(-c2cc(-c3ccccc3)nc(-c3cccnc3)c2)c1 | 12.6 µM |
| Oc1cccc(-c2cc(-c3ccccc3)nc(-c3ccccn3)c2)c1 | 15.1 µM |
| Oc1ccccc1-c1cc(-c2ccccc2)nc(-c2ccco2)c1 | 1.9 µM |
| Oc1ccc(-c2cc(-c3ccccc3)cc(-c3ccco3)n2)cc1 | 3.3 µM |
| CC[C@@]1(O)C(=O)OCc2c1cc1n(c2=O)Cc2cc3ccccc3nc2-1 [CAMPTOTHECIN] | 0.1 µM |
| Oc1ccc(-c2cc(-c3ccccc3)cc(-c3ccccc3)n2)cc1 | 1.4 µM |
| Oc1ccc(-c2cc(-c3ccccc3)cc(-c3cccs3)n2)cc1 | 1.7 µM |
| Oc1ccc(-c2cc(-c3ccccc3)cc(-c3ccc(O)cc3)n2)cc1 | 5.7 µM |
| COc1cccc2c1C(=O)c1c(O)c3c(c(O)c1C2=O)C[C@@](O)(C(=O)CO)C[C@@H]3O[C@H]1C[C@H](N)[C@H](O)[C@H](C)O1 [DOXORUBICIN HYDROCHLORIDE] | 0.7 µM |

Each compound was assayed against DNA topoisomerase 2-alpha (Homo sapiens) (UniProt P11388) (assay: Inhibition of human recombinant TOP2A-mediated relaxation of supercoiled Escherichia coli pBR322 DNA at 100 uM after 30 mins by transillumination). Conditions: not given.
Procedure, shortened: (§2)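 200 ng supercoiled pBR322 with topo II, ± compound, 30 °C for 30 min. Buffer was 10 mM Tris–HCl pH 7.9, 50 mM NaCl, 5 mM MgCl₂, 1 mM EDTA, 1 mM ATP, BSA. Stopped with 7 mM EDTA, then 1% agarose gel in TAE at 25 V for 4 h. Ethidium bromide stain, UV transillumination, supercoiled DNA quantitated.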

Sequence of DNA topoisomerase 2-alpha (Homo sapiens) (P11388 whole entry): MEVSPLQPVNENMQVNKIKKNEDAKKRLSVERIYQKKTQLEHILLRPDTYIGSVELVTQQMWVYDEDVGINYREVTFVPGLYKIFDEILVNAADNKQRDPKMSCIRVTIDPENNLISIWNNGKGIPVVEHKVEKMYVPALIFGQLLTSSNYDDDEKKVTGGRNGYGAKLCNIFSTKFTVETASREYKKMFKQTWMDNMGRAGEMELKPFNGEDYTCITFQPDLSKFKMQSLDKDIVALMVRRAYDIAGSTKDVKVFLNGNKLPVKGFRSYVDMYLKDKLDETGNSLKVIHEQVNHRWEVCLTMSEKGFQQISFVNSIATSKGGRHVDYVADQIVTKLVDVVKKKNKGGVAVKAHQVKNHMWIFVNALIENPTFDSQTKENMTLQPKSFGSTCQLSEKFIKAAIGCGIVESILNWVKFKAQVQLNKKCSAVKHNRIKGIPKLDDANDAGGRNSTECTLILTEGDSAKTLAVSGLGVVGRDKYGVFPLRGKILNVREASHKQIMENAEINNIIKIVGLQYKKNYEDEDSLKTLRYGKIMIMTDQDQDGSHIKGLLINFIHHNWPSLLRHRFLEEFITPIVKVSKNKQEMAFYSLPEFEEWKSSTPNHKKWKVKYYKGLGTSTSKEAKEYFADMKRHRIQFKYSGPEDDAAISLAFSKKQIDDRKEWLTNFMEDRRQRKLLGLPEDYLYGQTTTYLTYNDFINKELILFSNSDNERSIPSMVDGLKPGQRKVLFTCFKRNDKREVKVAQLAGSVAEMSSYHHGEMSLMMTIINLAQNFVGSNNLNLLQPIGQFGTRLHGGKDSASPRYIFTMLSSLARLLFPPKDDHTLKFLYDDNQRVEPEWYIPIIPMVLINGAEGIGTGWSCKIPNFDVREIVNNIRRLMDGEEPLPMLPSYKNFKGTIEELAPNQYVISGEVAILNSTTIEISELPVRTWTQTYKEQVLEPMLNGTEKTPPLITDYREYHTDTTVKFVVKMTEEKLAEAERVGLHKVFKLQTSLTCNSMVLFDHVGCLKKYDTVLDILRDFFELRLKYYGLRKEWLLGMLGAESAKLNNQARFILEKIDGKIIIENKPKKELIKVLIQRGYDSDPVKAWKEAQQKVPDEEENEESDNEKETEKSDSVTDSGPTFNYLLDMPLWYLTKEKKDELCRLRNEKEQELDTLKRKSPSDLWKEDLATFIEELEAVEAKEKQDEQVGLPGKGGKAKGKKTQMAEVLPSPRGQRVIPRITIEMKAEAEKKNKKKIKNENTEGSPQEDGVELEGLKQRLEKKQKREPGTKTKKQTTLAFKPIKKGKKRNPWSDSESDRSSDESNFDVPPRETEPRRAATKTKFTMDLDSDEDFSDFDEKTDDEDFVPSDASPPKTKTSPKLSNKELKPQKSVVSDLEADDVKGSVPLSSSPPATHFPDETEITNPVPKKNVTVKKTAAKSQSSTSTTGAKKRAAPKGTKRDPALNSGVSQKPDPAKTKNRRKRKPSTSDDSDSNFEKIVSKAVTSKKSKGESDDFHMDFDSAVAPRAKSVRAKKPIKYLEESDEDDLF

| SMILES | inhibition |
| --- | --- |
| Oc1ccccc1-c1cc(-c2ccccc2)cc(-c2ccccc2O)n1 | 42.7% |
| Oc1cccc(-c2cc(-c3ccccc3)nc(-c3cccnc3)c2)c1 | 37.1% |
| Oc1cccc(-c2cc(-c3ccccc3)nc(-c3ccccn3)c2)c1 | 48.1% |
| Oc1ccccc1-c1cc(-c2ccccc2)nc(-c2ccco2)c1 | 31.2% |
| Oc1ccc(-c2cc(-c3ccccc3)cc(-c3ccco3)n2)cc1 | 35.2% |
| Oc1ccc(-c2cc(-c3ccccc3)cc(-c3ccccc3)n2)cc1 | 27.6% |
| Oc1ccc(-c2cc(-c3ccccc3)cc(-c3cccs3)n2)cc1 | 35.4% |
| Oc1ccc(-c2cc(-c3ccccc3)cc(-c3ccc(O)cc3)n2)cc1 | 76.8% |

These compounds were tested against DNA topoisomerase 2-alpha (Homo sapiens) (UniProt P11388) (assay: Inhibition of human recombinant TOP2A-mediated relaxation of supercoiled Escherichia coli pBR322 DNA at 20 uM after 30 mins by transillumination). Conditions: not given.
Procedure, shortened: as §2

| SMILES | inhibition |
| --- | --- |
| Oc1ccccc1-c1cc(-c2ccccc2)cc(-c2ccccc2O)n1 | 12.1% |
| Oc1cccc(-c2cc(-c3ccccc3)nc(-c3cccnc3)c2)c1 | 21.3% |
| Oc1cccc(-c2cc(-c3ccccc3)nc(-c3ccccn3)c2)c1 | 21.3% |
| Oc1ccccc1-c1cc(-c2ccccc2)nc(-c2ccco2)c1 | 3.1% |
| Oc1ccc(-c2cc(-c3ccccc3)cc(-c3ccco3)n2)cc1 | 10.2% |
| Oc1ccc(-c2cc(-c3ccccc3)cc(-c3cccs3)n2)cc1 | 1.3% |
| Oc1ccc(-c2cc(-c3ccccc3)cc(-c3ccc(O)cc3)n2)cc1 | 33.7% |

Each compound was assayed against T1, DNA topoisomerase 1 (Homo sapiens) (UniProt P11387) (assay: Inhibition of human recombinant TOP1-mediated relaxation of supercoiled Escherichia coli pBR322 DNA at 100 uM after 30 mins by transillumination). Conditions: not given.
T1 sequence (whole entry): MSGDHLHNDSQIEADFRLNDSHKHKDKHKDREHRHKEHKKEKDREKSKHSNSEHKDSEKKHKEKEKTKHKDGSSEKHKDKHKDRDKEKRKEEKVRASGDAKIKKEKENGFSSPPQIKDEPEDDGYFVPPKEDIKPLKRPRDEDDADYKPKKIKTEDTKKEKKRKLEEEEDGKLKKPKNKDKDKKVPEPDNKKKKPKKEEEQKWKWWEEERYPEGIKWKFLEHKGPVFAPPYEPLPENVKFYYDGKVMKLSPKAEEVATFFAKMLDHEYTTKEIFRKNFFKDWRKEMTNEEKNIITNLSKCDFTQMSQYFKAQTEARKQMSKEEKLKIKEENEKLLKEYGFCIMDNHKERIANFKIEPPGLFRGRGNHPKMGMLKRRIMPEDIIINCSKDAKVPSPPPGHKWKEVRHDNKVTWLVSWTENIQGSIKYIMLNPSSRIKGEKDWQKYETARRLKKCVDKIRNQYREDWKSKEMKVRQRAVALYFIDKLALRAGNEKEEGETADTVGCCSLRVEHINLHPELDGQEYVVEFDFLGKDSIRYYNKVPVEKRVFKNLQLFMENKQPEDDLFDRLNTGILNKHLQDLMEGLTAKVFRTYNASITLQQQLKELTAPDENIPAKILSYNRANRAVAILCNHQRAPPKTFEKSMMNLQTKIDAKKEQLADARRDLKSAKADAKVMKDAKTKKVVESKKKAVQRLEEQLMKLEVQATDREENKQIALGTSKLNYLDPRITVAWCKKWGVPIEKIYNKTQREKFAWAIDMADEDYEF
Procedure, shortened: (§3)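 Relaxation assay: 100 ng supercoiled pBR322 with 0.4 units recombinant human topo I, ± compound (DMSO stocks 20 mM), 37 °C, 30 min. Buffer was 10 mM Tris–HCl pH 7.9, 150 mM NaCl, 0.1% BSA, 1 mM spermidine, 5% glycerol. Stopped with sarcosyl/bromophenol blue/glycerol, then 1% agarose gel in TAE at 15 V for 7 h. Ethidium bromide stain, UV transillumination, bands quantitated by densitometry.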

| SMILES | inhibition |
| --- | --- |
| Oc1ccccc1-c1cc(-c2ccccc2)cc(-c2ccccc2O)n1 | 0% |
| Oc1cccc(-c2cc(-c3ccccc3)nc(-c3cccnc3)c2)c1 | 8.1% |
| Oc1cccc(-c2cc(-c3ccccc3)nc(-c3ccccn3)c2)c1 | 10.8% |
| Oc1ccccc1-c1cc(-c2ccccc2)nc(-c2ccco2)c1 | 1.5% |
| Oc1ccc(-c2cc(-c3ccccc3)cc(-c3ccco3)n2)cc1 | 18.6% |
| Oc1ccc(-c2cc(-c3ccccc3)cc(-c3ccccc3)n2)cc1 | 52.9% |
| Oc1ccc(-c2cc(-c3ccccc3)cc(-c3cccs3)n2)cc1 | 4.9% |
| Oc1ccc(-c2cc(-c3ccccc3)cc(-c3ccc(O)cc3)n2)cc1 | 0.3% |

What follows are compounds tested against T1, DNA topoisomerase 1 (Homo sapiens) (assay: Inhibition of human recombinant TOP1-mediated relaxation of supercoiled Escherichia coli pBR322 DNA at 20 uM after 30 mins by transillumination). Conditions: not given.
Procedure, shortened: as §3

| SMILES | inhibition |
| --- | --- |
| Oc1cccc(-c2cc(-c3ccccc3)nc(-c3cccnc3)c2)c1 | 1.5% |
| Oc1cccc(-c2cc(-c3ccccc3)nc(-c3ccccn3)c2)c1 | 2.8% |
| Oc1ccc(-c2cc(-c3ccccc3)cc(-c3ccccc3)n2)cc1 | 43.6% |

The compounds below were run on MDA-MB-231 (assay: Cytotoxicity against human MDA-MB-231 cells after 2 days by automatic ELISA reader system). Conditions: MDA-MB-231, 48 h.
Assay type: functional, cell-based
Procedure, shortened: as §1

| SMILES | IC50 |
| --- | --- |
| Oc1ccccc1-c1cc(-c2ccccc2)cc(-c2ccccc2O)n1 | 37.3 µM |
| Oc1cccc(-c2cc(-c3ccccc3)nc(-c3cccnc3)c2)c1 | 22.8 µM |
| Oc1cccc(-c2cc(-c3ccccc3)nc(-c3ccccn3)c2)c1 | 18.7 µM |
| Oc1ccccc1-c1cc(-c2ccccc2)nc(-c2ccco2)c1 | 4.6 µM |
| Oc1ccc(-c2cc(-c3ccccc3)cc(-c3ccco3)n2)cc1 | 1.4 µM |
| CC[C@@]1(O)C(=O)OCc2c1cc1n(c2=O)Cc2cc3ccccc3nc2-1 [CAMPTOTHECIN] | 0.3 µM |
| Oc1ccc(-c2cc(-c3ccccc3)cc(-c3ccccc3)n2)cc1 | 1.3 µM |
| Oc1ccc(-c2cc(-c3ccccc3)cc(-c3cccs3)n2)cc1 | 2.4 µM |
| Oc1ccc(-c2cc(-c3ccccc3)cc(-c3ccc(O)cc3)n2)cc1 | 6.7 µM |
| COc1cccc2c1C(=O)c1c(O)c3c(c(O)c1C2=O)C[C@@](O)(C(=O)CO)C[C@@H]3O[C@H]1C[C@H](N)[C@H](O)[C@H](C)O1 [DOXORUBICIN HYDROCHLORIDE] | 0.4 µM |

Each compound was assayed on HeLa (assay: Cytotoxicity against human HeLa cells after 2 days by automatic ELISA reader system). Conditions: 48 h.
Assay type: functional, cell-based
Procedure, shortened: as §1

| SMILES | IC50 |
| --- | --- |
| Oc1ccccc1-c1cc(-c2ccccc2)cc(-c2ccccc2O)n1 | 14.8 µM |
| Oc1cccc(-c2cc(-c3ccccc3)nc(-c3cccnc3)c2)c1 | 17.5 µM |
| Oc1cccc(-c2cc(-c3ccccc3)nc(-c3ccccn3)c2)c1 | 29.8 µM |
| Oc1ccccc1-c1cc(-c2ccccc2)nc(-c2ccco2)c1 | 9.7 µM |
| Oc1ccc(-c2cc(-c3ccccc3)cc(-c3ccco3)n2)cc1 | 10.9 µM |
| CC[C@@]1(O)C(=O)OCc2c1cc1n(c2=O)Cc2cc3ccccc3nc2-1 [CAMPTOTHECIN] | 0.4 µM |
| Oc1ccc(-c2cc(-c3ccccc3)cc(-c3ccccc3)n2)cc1 | 1.7 µM |
| Oc1ccc(-c2cc(-c3ccccc3)cc(-c3cccs3)n2)cc1 | 1.7 µM |
| Oc1ccc(-c2cc(-c3ccccc3)cc(-c3ccc(O)cc3)n2)cc1 | 3.3 µM |

From ChEMBL document CHEMBL1157776, “Synthesis, topoisomerase I and II inhibitory activity, cytotoxicity, and structure-activity relationship study of hydroxylated 2,4-diphenyl-6-aryl pyridines” (Bioorg Med Chem, 2010)
